Experimental data published in ChEMBL document CHEMBL1130378, “Cephalosporin 3'-phloroglucide esters and 7-(phloroglucidamido) cephalosporins as novel antibacterial agents” (1997).
≈ marks a conversion by molar mass, not a printed value.

Key:
Type in all cases: functional
Pseudomonas aeruginosa [1] = experiment: Minimum inhibitory concentration for prevention of visible growth of Pseudomonas aeruginosa (1101-75 strain)
Outline: (§1)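 Agar dilution: organisms deposited onto antibiotic-containing agar plates with a Steers-type replicator. MIC taken as the lowest concentration preventing visible growth, given as the mean of duplicate determinations.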

Staphylococcus aureus [2] = experiment: Minimum inhibitory concentration for prevention of visible growth of Staphylococcus aureus (FDA 209P strain); outline: as §1
Staphylococcus aureus [3] = experiment: Minimum inhibitory concentration for prevention of visible growth of Staphylococcus aureus (95 strain); outline: as §1
Candida albicans = experiment: Minimum inhibitory concentration for prevention of visible growth of Candida albicans; outline: as §1
Pseudomonas aeruginosa [4] = experiment: Minimum inhibitory concentration for prevention of visible growth of Pseudomonas aeruginosa (18S-H strain); outline: as §1
[5] = molecular target: Beta-lactamase (Pseudomonas aeruginosa (strain ATCC 15692 / PAO1 / 1C / PRS 101 / LMG12228)) (UniProt P24735); experiment: Minimum protective concentration against beta-lactamase Pseudomonas aeruginosa (18S-H strain)
Outline: (§2)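 MPC is the lowest β-lactam concentration that protects the indicator from hydrolysis within 40 min under standard conditions. Compound stability was checked without enzyme in phosphate buffer pH 6.5 at 37 °C.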

[6] = molecular target: Beta-lactamase (Staphylococcus aureus) (UniProt P00807); experiment: Minimum protective concentration against beta-lactamase in Staphylococcus aureus (95 strain); outline: as §2

Beta-lactamase (Pseudomonas aeruginosa (strain ATCC 15692 / PAO1 / 1C / PRS 101 / LMG12228)), sequence (P24735 27-397 limits assumed): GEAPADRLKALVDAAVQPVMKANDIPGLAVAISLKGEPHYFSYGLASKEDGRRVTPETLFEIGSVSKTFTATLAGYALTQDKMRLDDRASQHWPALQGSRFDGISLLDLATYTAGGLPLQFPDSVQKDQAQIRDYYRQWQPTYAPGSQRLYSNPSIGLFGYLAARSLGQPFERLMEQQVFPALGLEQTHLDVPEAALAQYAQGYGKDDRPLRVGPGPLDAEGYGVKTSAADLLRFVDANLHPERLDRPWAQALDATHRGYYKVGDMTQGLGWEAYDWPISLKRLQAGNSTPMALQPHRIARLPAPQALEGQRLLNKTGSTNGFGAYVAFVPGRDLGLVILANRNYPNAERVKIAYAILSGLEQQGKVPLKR

| MIC (Pseudomonas aeruginosa [1]) | MIC (Staphylococcus aureus [2]) | MIC (Staphylococcus aureus [3]) | MIC (Candida albicans) | MIC (Pseudomonas aeruginosa [4]) | MPC [5] | MPC [6] | SMILES |
| --- | --- | --- | --- | --- | --- | --- | --- |
| > 145 µg/mL | > 145 µg/mL | > 145 µg/mL | > 145 µg/mL | > 145 µg/mL | – | – | CC(=O)Oc1ccc(Br)cc1Cc1cc(Cl)cc(Cc2cc(Br)ccc2OC(C)=O)c1OC(C)=O |
| 6.03 µg/mL (≈ 14.2 µM) | 18.1 µg/mL (≈ 42.6 µM) | 17.8 µg/mL (≈ 41.7 µM) | 120 µg/mL (≈ 281 µM) | 8.32 µg/mL (≈ 19.5 µM) | – | – | CNC(=O)c1cccc(C(=O)c2cc(Cl)cc(C(=O)c3ccccc3O)c2O)c1O |
| 0.17 µg/mL (≈ 0.412 µM) | 3.67 µg/mL (≈ 8.89 µM) | 0.98 µg/mL (≈ 2.37 µM) | 3.7 µg/mL (≈ 8.96 µM) | 0.26 µg/mL (≈ 0.63 µM) | – | – | O=C(O)c1cccc(C(=O)c2cc(Cl)cc(C(=O)c3ccccc3O)c2O)c1O |
| 0.79 µg/mL (≈ 1.18 µM) | 0.78 µg/mL (≈ 1.17 µM) | 0.45 µg/mL (≈ 0.675 µM) | 14.2 µg/mL (≈ 21.3 µM) | 0.38 µg/mL (≈ 0.57 µM) | 93.5 µg/mL | 88.7 µg/mL | CC(=O)OCC1=C(C(=O)O)N2C(=O)[C@@H](NC(=O)c3cccc(C(=O)c4cc(Cl)cc(C(=O)c5ccccc5O)c4O)c3O)[C@H]2SC1 |
| – | – | – | – | – | 3 µg/mL | 0.38 µg/mL | O=C(O)[C@H]1/C(=C/CO)O[C@@H]2CC(=O)N21 |
| 5.78 µg/mL (≈ 13.5 µM) | 14.7 µg/mL (≈ 34.4 µM) | 15.3 µg/mL (≈ 35.9 µM) | 125 µg/mL (≈ 294 µM) | 4.3 µg/mL (≈ 10.1 µM) | – | – | COC(=O)c1cccc(C(=O)c2cc(Cl)cc(C(=O)c3ccccc3O)c2O)c1O |
| 1.25 µg/mL (≈ 3.13 µM) | 2.98 µg/mL (≈ 7.47 µM) | 4.65 µg/mL (≈ 11.7 µM) | 117 µg/mL (≈ 294 µM) | 1.56 µg/mL (≈ 3.91 µM) | – | – | COC(=O)c1cccc(Cc2cc(Cl)cc(Cc3ccccc3O)c2O)c1O |
| 0.86 µg/mL (≈ 2.01 µM) | 3.25 µg/mL (≈ 7.58 µM) | 4.15 µg/mL (≈ 9.68 µM) | 16.5 µg/mL (≈ 38.5 µM) | 1.32 µg/mL (≈ 3.08 µM) | – | – | O=C(O)c1cccc(Cc2cc(Cl)cc(Cc3cccc(C(=O)O)c3O)c2O)c1O |
| 0.98 µg/mL (≈ 1.34 µM) | 0.41 µg/mL (≈ 0.561 µM) | 1.2 µg/mL (≈ 1.64 µM) | 5.86 µg/mL (≈ 8.01 µM) | 1.24 µg/mL (≈ 1.7 µM) | 6.74 µg/mL | 7.08 µg/mL | O=C(COc1ccccc1)N[C@@H]1C(=O)N2C(C(=O)O)=C(COC(=O)c3cccc(Cc4cc(Cl)cc(Cc5ccccc5O)c4O)c3O)CS[C@H]12 |
| 0.07 µg/mL (≈ 0.205 µM) | 1.2 µg/mL (≈ 3.52 µM) | 0.58 µg/mL (≈ 1.7 µM) | 2.06 µg/mL (≈ 6.04 µM) | 0.18 µg/mL (≈ 0.528 µM) | – | – | Oc1ccccc1Cc1cc(Cl)cc(Cc2ccccc2O)c1O |
| 2.54 µg/mL (≈ 5.56 µM) | 18.2 µg/mL (≈ 40 µM) | 22.2 µg/mL (≈ 48.6 µM) | 19.1 µg/mL (≈ 41.9 µM) | 3.06 µg/mL (≈ 6.7 µM) | – | – | O=C(O)c1cccc(C(=O)c2cc(Cl)cc(C(=O)c3cccc(C(=O)O)c3O)c2O)c1O |
| > 145 µg/mL | > 145 µg/mL | > 145 µg/mL | > 145 µg/mL | > 145 µg/mL | – | – | Oc1ccccc1Cc1cccc(Cc2ccccc2O)c1O |
| 0.28 µg/mL (≈ 0.438 µM) | 0.35 µg/mL (≈ 0.548 µM) | 0.28 µg/mL (≈ 0.438 µM) | 28.3 µg/mL (≈ 44.3 µM) | 0.45 µg/mL (≈ 0.704 µM) | 99.8 µg/mL | 95.2 µg/mL | CC(=O)OCC1=C(C(=O)O)N2C(=O)[C@@H](NC(=O)c3cccc(Cc4cc(Cl)cc(Cc5ccccc5O)c4O)c3O)[C@H]2SC1 |
| 1.37 µg/mL (≈ 1.8 µM) | 0.9 µg/mL (≈ 1.19 µM) | 2.1 µg/mL (≈ 2.77 µM) | 6.47 µg/mL (≈ 8.52 µM) | 3.13 µg/mL (≈ 4.12 µM) | 5.98 µg/mL | 4.81 µg/mL | O=C(COc1ccccc1)N[C@@H]1C(=O)N2C(C(=O)O)=C(COC(=O)c3cccc(C(=O)c4cc(Cl)cc(C(=O)c5ccccc5O)c4O)c3O)CS[C@H]12 |
| 39.4 µg/mL (≈ 79 µM) | 45 µg/mL (≈ 90.3 µM) | 49 µg/mL (≈ 98.2 µM) | 115 µg/mL (≈ 231 µM) | 36.7 µg/mL (≈ 73.6 µM) | – | – | Oc1ccc(Br)cc1Cc1cc(Cl)cc(Cc2cc(Br)ccc2O)c1O |
| 3.28 µg/mL (≈ 8.24 µM) | 7.35 µg/mL (≈ 18.5 µM) | 6.63 µg/mL (≈ 16.7 µM) | 114 µg/mL (≈ 287 µM) | 4.7 µg/mL (≈ 11.8 µM) | – | – | CNC(=O)c1cccc(Cc2cc(Cl)cc(Cc3ccccc3O)c2O)c1O |
| > 145 µg/mL | > 145 µg/mL | > 145 µg/mL | > 145 µg/mL | > 145 µg/mL | – | – | CC(=O)Oc1ccccc1Cc1cc(Cl)cc(Cc2ccccc2OC(C)=O)c1OC(C)=O |
| > 145 µg/mL | 0.7 µg/mL (≈ 1.72 µM) | > 145 µg/mL | > 145 µg/mL | > 145 µg/mL | 0.97 µg/mL | 1.35 µg/mL | CC(=O)OCC1=C(C(=O)O)N2C(=O)[C@@H](NC(=O)COc3ccccc3)[C@H]2SC1 |
| 0.02 µg/mL (≈ 0.052 µM) | 0.86 µg/mL (≈ 2.23 µM) | 0.43 µg/mL (≈ 1.12 µM) | 1.43 µg/mL (≈ 3.72 µM) | 0.1 µg/mL (≈ 0.26 µM) | – | – | O=C(O)c1cccc(Cc2cc(Cl)cc(Cc3ccccc3O)c2O)c1O |
| 69.9 µg/mL (≈ 153 µM) | 1.7 µg/mL (≈ 3.73 µM) | 40.6 µg/mL (≈ 89.1 µM) | > 145 µg/mL | 135 µg/mL (≈ 296 µM) | 1.03 µg/mL | 2.72 µg/mL | CO/N=C(\C(=O)N[C@@H]1C(=O)N2C(C(=O)O)=C(COC(C)=O)CS[C@H]12)c1csc(N)n1 [CEFOTAXIME] |
